# Results reported in ChEMBL document CHEMBL3286357, “Design, synthesis and pharmacological evaluation of novel substituted quinoline-2-carboxamide derivatives as human dihydroorotate dehydrogenase (hDHODH) inhibitors and anticancer agents” (Eur J Med Chem, 2014).
# pIC50: −log10 of the molar value.
# Columns and labels:
# [1] = Antiproliferative activity against human Hep3B cells at 0.41 ug/ml for 24 hrs by MTT assay; assay type: functional, Hep 3B2
# Method in brief: (§1)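 HEP-3B or A-375 cells were grown in DMEM with 10% FBS, 5% HBSS, penicillin, streptomycin and amphotericin B at 37 C and 5% CO2. Cells were seeded at 2 × 10^4 per well and preincubated for 24 h. They were then exposed to ten 1:3 serial dilutions from a top concentration of 100, made from 2% DMSO stocks. MTT was added for 3 h, formazan was dissolved in DMSO, and A550 was read. Wells were run in triplicate across three independent experiments. IC50 came from dose-response curves.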
# [2] = test system: A-375; experiment: Antiproliferative activity against human A375 cells at 33.33 ug/ml for 24 hrs by MTT assay; assay type: functional; settings: A-375, 24 h; method in brief: as §1
# [3] = test system: A-375; experiment: Antiproliferative activity against human A375 cells at 11.11 ug/ml for 24 hrs by MTT assay; assay type: functional; settings: A-375, 24 h; method in brief: as §1
# [4] = test system: A-375; experiment: Antiproliferative activity against human A375 cells at 0.41 ug/ml for 24 hrs by MTT assay; assay type: functional; settings: A-375, 24 h; method in brief: as §1
# [5] = test system: A-375; experiment: Antiproliferative activity against human A375 cells at 0.05 ug/ml for 24 hrs by MTT assay; assay type: functional; settings: A-375, 24 h; method in brief: as §1
# [6] = Antiproliferative activity against human Hep3B cells at 0.14 ug/ml for 24 hrs by MTT assay; assay type: functional, Hep 3B2; method in brief: as §1
# [7] = test system: A-375 (human melanoma); experiment: Antiproliferative activity against human A375 cells for 24 hrs by MTT assay; settings: A-375, 24 h
# [8] = Antiproliferative activity against human Hep3B cells at 100 ug/ml for 24 hrs by MTT assay; assay type: functional, Hep 3B2; method in brief: as §1
# [9] = Antiproliferative activity against human Hep3B cells at 33.33 ug/ml for 24 hrs by MTT assay; assay type: functional, Hep 3B2; method in brief: as §1
# [10] = test system: A-375; experiment: Antiproliferative activity against human A375 cells at 100 ug/ml for 24 hrs by MTT assay; assay type: functional; settings: A-375, 24 h; method in brief: as §1
# [11] = test system: A-375; experiment: Antiproliferative activity against human A375 cells at 3.7 ug/ml for 24 hrs by MTT assay; assay type: functional; settings: A-375, 24 h; method in brief: as §1
# [12] = Antiproliferative activity against human Hep3B cells at 1.23 ug/ml for 24 hrs by MTT assay; assay type: functional, Hep 3B2; method in brief: as §1
# [13] = Retention time of compound by HPLC analysis; assay type: physicochemical
# [14] = Antiproliferative activity against human Hep3B cells at 3.7 ug/ml for 24 hrs by MTT assay; assay type: functional, Hep 3B2; method in brief: as §1
# [15] = Antiproliferative activity against human Hep3B cells at 11.11 ug/ml for 24 hrs by MTT assay; assay type: functional, Hep 3B2; method in brief: as §1
# [16] = test system: A-375; experiment: Antiproliferative activity against human A375 cells at 0.01 ug/ml for 24 hrs by MTT assay; assay type: functional; settings: A-375, 24 h; method in brief: as §1
# [17] = Antiproliferative activity against human Hep3B cells at 0.05 ug/ml for 24 hrs by MTT assay; assay type: functional, Hep 3B2; method in brief: as §1
# [18] = test system: A-375; experiment: Antiproliferative activity against human A375 cells at 0.14 ug/ml for 24 hrs by MTT assay; assay type: functional; settings: A-375, 24 h; method in brief: as §1
# [19] = Antiproliferative activity against human Hep3B cells at 0.02 ug/ml for 24 hrs by MTT assay; assay type: functional, Hep 3B2; method in brief: as §1
# [20] = test system: HEP-3B (human hepatoma); experiment: Antiproliferative activity against human Hep3B cells for 24 hrs by MTT assay
# [21] = test system: A-375; experiment: Antiproliferative activity against human A375 cells at 1.23 ug/ml for 24 hrs by MTT assay; assay type: functional; settings: A-375, 24 h; method in brief: as §1
# [22] = Antiproliferative activity against human Hep3B cells at 0.01 ug/ml for 24 hrs by MTT assay; assay type: functional, Hep 3B2; method in brief: as §1
# [23] = test system: A-375; experiment: Antiproliferative activity against human A375 cells at 0.02 ug/ml for 24 hrs by MTT assay; assay type: functional; settings: A-375, 24 h; method in brief: as §1
# [24] = target: Dihydroorotate dehydrogenase (quinone), mitochondrial (Homo sapiens, UniProt Q02127); experiment: Inhibition of recombinant human DHODH activity after 20 mins by DCIP dye based colorimetric analysis in presence of 1 mM L-dihydroorotate and 0.1 mM CqD
# Dihydroorotate dehydrogenase (quinone), mitochondrial, sequence (Q02127 whole entry): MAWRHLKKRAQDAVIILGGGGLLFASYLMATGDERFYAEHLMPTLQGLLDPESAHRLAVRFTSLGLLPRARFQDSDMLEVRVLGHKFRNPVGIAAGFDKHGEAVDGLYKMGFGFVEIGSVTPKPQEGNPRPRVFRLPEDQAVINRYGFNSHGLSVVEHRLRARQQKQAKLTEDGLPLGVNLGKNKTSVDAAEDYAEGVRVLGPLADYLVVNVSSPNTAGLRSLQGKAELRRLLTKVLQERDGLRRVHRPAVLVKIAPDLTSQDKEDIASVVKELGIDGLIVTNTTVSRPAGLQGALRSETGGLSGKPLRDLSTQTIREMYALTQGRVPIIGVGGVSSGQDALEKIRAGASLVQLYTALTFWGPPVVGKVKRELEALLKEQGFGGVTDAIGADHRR
smiles,measurement,setting,value
Cc1c(C(=O)Nc2c(F)cc(-c3cccc(F)c3)cc2F)nc2ccc(F)cc2c1C(=O)O,inhibition at 0.41 µg/mL,[1],1.06%
same,inhibition at 33.33 µg/mL,[2],41.3%
same,inhibition at 11.11 µg/mL,[3],36.2%
same,inhibition at 0.41 µg/mL,[4],3.02%
same,inhibition at 0.05 µg/mL,[5],0.37%
same,inhibition at 0.14 µg/mL,[6],0.65%
same,pIC50,[7],4.83
same,inhibition at 100 µg/mL,[8],65.2%
same,inhibition at 33.33 µg/mL,[9],34.3%
same,inhibition at 100 µg/mL,[10],64.3%
same,inhibition at 3.7 µg/mL,[11],24.5%
same,inhibition at 1.23 µg/mL,[12],2.45%
same,Retention_time,[13],7.2 min
same,inhibition at 3.7 µg/mL,[14],11.2%
same,inhibition at 11.11 µg/mL,[15],26.3%
same,inhibition at 0.01 µg/mL,[16],-0.56%
same,inhibition at 0.05 µg/mL,[17],0.05%
same,inhibition at 0.14 µg/mL,[18],1.05%
same,inhibition at 0.02 µg/mL,[19],-0.13%
same,pIC50,[20],4.09
same,inhibition at 1.23 µg/mL,[21],16.3%
same,inhibition at 0.01 µg/mL,[22],-0.35%
same,inhibition at 0.02 µg/mL,[23],-0.22%
same,pIC50,[24],5.34
